In publication PMC3068526 (Science (New York, N.Y.), 2010):

Assays:
[1] = test system: ghrelin knockout C57BL6 mice; experiment: body weight and adiposity in ghrelin knockout mice; format: in vivo, mouse
human islet cells = experiment: insulin response of human islet cells to a glucose challenge; format: cell-based; settings: human islet cells pre-treated with compound
p300 HAT = experiment: in vitro inhibition of acetyl-CoA utilizing enzyme p300 HAT; format: biochemical; settings: at 10 μM
cell viability = experiment: cell viability; format: cell-based; settings: in the concentration range studied
[2] = test system: serotonin N-acetyltransferase; experiment: in vitro inhibition of serotonin N-acetyltransferase; format: biochemical; settings: at 10 μM
wt mice [3] = experiment: blood chemistries and blood cell counts after one month of treatment; format: in vivo, mouse
[4] = test system: recombinant solubilized or microsomal GOAT; experiment: UV crosslinking of biotin-tagged benzoyl-phenylalanine analogs to GOAT; format: binding; settings: competitor at 100 μM
Summary of the method: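 Solubilized GOAT was UV-crosslinked with biotin-tagged benzophenylalanine-containing probe analogs (L5BP, F4BP) at 5 μM, with or without 100 μM unlabelled test compound as competitor. Cross-linked GOAT was detected on immunoblots with streptavidin, and loading was checked with anti-FLAG.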

GHSR-1a receptor = GHSR-1a receptor antagonism; format: cell-based
[5] = test system: wild type (wt) C57BL6 animals; experiment: serum acyl and desacyl ghrelin levels in mice after intraperitoneal dosing; format: in vivo, mouse; settings: 11 μmol/kg (40 mg/kg) intraperitoneal, wt C57BL6 mice on MCT diet
Summary of the method: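 Wild-type C57BL6 mice on a medium-chain triglyceride diet were given a single IP dose of test compound at 11 μmol/kg (40 mg/kg), or the D4-Tat control or vehicle (n = 5). Serum acyl and desacyl ghrelin and percent acyl ghrelin were measured at 6, 12 and 24 h. Standard errors are reported.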

wt C57BL6 mice = experiment: body weight and QMR fat/lean mass in wt mice on MCT diet, one month treatment; format: in vivo, mouse; settings: 11 μmol/kg IP every 24 h
Summary of the method: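 Wild-type C57BL6 mice on a medium-chain triglyceride diet received test compound at 11 μmol/kg IP every 24 h for one month (n = 5) or vehicle (n = 6). Body mass was recorded daily, and fat and lean mass were determined by quantitative magnetic resonance. Standard errors are reported.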

ghrelin knockout animals = experiment: intraperitoneal glucose challenge in ghrelin knockout animals; format: in vivo, mouse; settings: compared to vehicle or to wt animals analyzed in parallel
wt mice [6] = experiment: weight gain in wt mice fed a high fat diet; format: in vivo, mouse
[7] = test system: recombinant microsomal GOAT; experiment: in vitro acyltransferase inhibition assay; format: biochemical; settings: 100 nM compound, within 5 min (5 min reaction), radioactive assay
GOAT = target: T1, GOAT (Homo sapiens, UniProt Q96T53); format: cell-based
T1 sequence (Q96T53 1-435): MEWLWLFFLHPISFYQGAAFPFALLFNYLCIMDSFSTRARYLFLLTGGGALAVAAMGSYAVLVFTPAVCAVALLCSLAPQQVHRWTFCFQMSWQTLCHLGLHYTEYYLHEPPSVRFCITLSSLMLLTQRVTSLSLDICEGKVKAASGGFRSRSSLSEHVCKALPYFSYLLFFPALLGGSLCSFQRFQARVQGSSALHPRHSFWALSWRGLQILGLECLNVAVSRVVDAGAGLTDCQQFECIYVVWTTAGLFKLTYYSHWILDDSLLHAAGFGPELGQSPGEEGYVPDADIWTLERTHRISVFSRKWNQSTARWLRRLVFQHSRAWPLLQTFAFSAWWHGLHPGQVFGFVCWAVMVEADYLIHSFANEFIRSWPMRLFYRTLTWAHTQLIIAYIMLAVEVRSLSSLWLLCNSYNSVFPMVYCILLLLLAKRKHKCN
Summary of the method: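 HeLa and HEK cells stably expressing GOAT and preproghrelin were grown in octanoic acid-supplemented medium. Acyl and desacyl ghrelin were measured after test compound exposure, either as a time course at 6 μM in HeLa cells or as a dose-response after 24 h incubation. IC50 was derived from the acyl ghrelin reduction.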

PCAF HAT = experiment: in vitro inhibition of acetyl-CoA utilizing enzyme PCAF HAT; format: biochemical; settings: at 10 μM
UCP2 mRNA = experiment: QRT-PCR of islets and gastric fundus isolated from treated mice; format: in vivo, mouse
[8] = ghrelin knockout mice on MCT diet, 11 μmol/kg, 1 mo

For CCCCCCC(SCCNC(=O)CCNC(=O)[C@H](O)C(C)(C)COP(=O)(O)OP(=O)(O)OC[C@H]1O[C@@H](n2cnc3c(N)ncnc32)[C@H](O)[C@@H]1OP(=O)(O)O)C(=O)NC[C@H](NC(=O)[C@H](CO)NC(=O)CN)C(=O)N[C@@H](Cc1ccccc1)C(=O)N[C@@H](CC(C)C)C(=O)N[C@@H](CO)C(=O)N1CCC[C@H]1C(=O)N[C@@H](CCC(=O)O)C(=O)N[C@@H](Cc1c[nH]cn1)C(=O)N[C@@H](CCC(N)=O)C(=O)NCCCCCC(=O)N[C@@H](Cc1ccc(O)cc1)C(=O)NCC(=O)N[C@@H](CCCNC(=N)N)C(=O)N[C@@H](CCCCN)C(=O)N[C@@H](CCCCN)C(=O)N[C@@H](CCCNC(=N)N)C(=O)N[C@@H](CCCNC(=N)N)C(=O)N[C@@H](CCC(N)=O)C(=O)N[C@@H](CCCNC(=N)N)C(=O)N[C@@H](CCCNC(=N)N)C(=O)N[C@@H](CCCNC(=N)N)C(N)=O (stereo partly shown) [GO-CoA-Tat], the “fat mass (QMR)” value [1, 8] was “did not significantly alter”, the “lean mass (QMR)” value [1, 8] was “did not significantly alter” and the weight ([1]; ghrelin knockout mice on MCT diet, 11 μmol/kg, 1 mo, n = 5 vs vehicle n = 5) was “did not significantly alter”. The “weight gain of treated ghrelin knockout mice versus treated age-matched wt mice” value ([1]; separate long term study, one month of administration) was “gained more weight”, the “insulin response to a glucose challenge” value (human islet cells) was “statistically significant increase in insulin response” and the “inhibition of p300 HAT” value (p300 HAT) was “less than 15%”. The “toxicity to cell viability” value (cell viability) was “non-toxic”, the “inhibition of serotonin N-acetyltransferase” value [2] was “less than 15%” and the IGF-1 levels (wt mice [3]) was “lower IGF-1 levels”. The blood glucose (wt mice [3]) was “lower blood glucose”, the “generalized toxicity by blood chemistries and blood cell counts” value (wt mice [3]) was “no evidence of liver, renal, pancreas, or bone marrow toxicities” and the “blocking of cross-linking of F4BP/L5BP analogs to GOAT (competitor)” value [4] was “can be blocked by GO-CoA-Tat”. For the same compound, the “antagonism of GHSR-1a receptor” value (GHSR-1a receptor) was “does not antagonize”, the “serum levels of desacyl ghrelin” value [5] was “no significant effect” and the “time of maximum inhibition of serum acyl ghrelin after administration” value [5] was 6 h. For the same compound, the “serum levels of acyl ghrelin” value ([5]; n = 5, 6, 12 and 24 h) was “decreased serum levels of acyl ghrelin”, the weight gain (wt C57BL6 mice; n = 5 vs vehicle n = 6) was “prevented the significant weight gain” and the “fat mass (QMR)” value (wt C57BL6 mice; relative to controls) was “significantly lower fat mass”. For the same compound, the “lean mass (QMR)” value (wt C57BL6 mice; relative to controls) was “but not lean mass”, the “effect in glucose challenge” value (ghrelin knockout animals) was “did not have a significant effect” and the fat mass (wt mice [6]) was “relative reduction of fat mass”. For the same compound, the food intake (wt mice [6]) was “no effect on food intake”, the lean mass (wt mice [6]) was “without a change in lean mass” and the weight gain (wt mice [6]) was “slowed weight gain”. For the same compound, the GOAT inhibition [7] was “Virtually complete GOAT inhibition”, the “inhibition of production of desacyl ghrelin” value (GOAT; GOAT/preproghrelin stably expressing HeLa and HEK cells) was “not desacyl ghrelin” and the “exposure time needed for maximal inhibition of acyl ghrelin” value (GOAT; preproghrelin/GOAT-transfected HeLa and HEK cells, 6 μM in HeLa time course) was 24 h. For the same compound, the “inhibition of PCAF HAT” value (PCAF HAT) was “less than 15%”, the “effects on UCP2 mRNA in the gastric fundus” value (UCP2 mRNA; gastric fundus from mice treated 24 h prior to isolation, n = 3) was “non-statistically significant effects” and the “reduction in UCP2 mRNA in islets” value (UCP2 mRNA; islets isolated from mice treated 24 h prior to isolation, compared to D4-tat treated mice, n = 3) was 20 fold. For the same compound, the “levels of insulin, ghrelin, or GHSR mRNAs in islets” value (UCP2 mRNA; islets isolated from treated mice, compared to D4-tat treated mice) was “no change”.
